Assay results reported in ChEMBL document CHEMBL3526007, “The inactivation of human CYP2E1 by phenethyl isothiocyanate, a naturally occurring chemopreventive agent, and its oxidative bioactivation” (Drug Metab Dispos, 2013).

Assays:
Format in all cases: ADME
CYP2E1 [1] = target: T1, CYP2E1 (Homo sapiens, UniProt P05181); test: (§1) Inhibition of human CYP2E1 expressed in Escherichia coli MV1304 assessed as reduction in 7-EFC O-de-ethylation activity by spectrofluorometry based double reciprocal plot; settings: human, probe 7-EFC (O-de-ethylation)
Outline: (§2)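 Reconstituted CYP2E1 (1 µM) with reductase (1 µM), 100 µg/ml DLPC and catalase, in 50 mM KPi pH 7.4. PEITC 0–50 µM was added (1% methanol final) and the reaction started with 1.2 mM NADPH at 30°C. Aliquots taken at 0–5 min were assayed for 10 min with 0.1 mM 7-EFC and 0.2 mM NADPH; 7-HFC fluorescence was read. Inactivation rates were analysed by double-reciprocal plot. Six experiments, each in duplicate.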

Cytochrome P450 2E1 [2] = target: T2, Cytochrome P450 2E1 (Homo sapiens, UniProt P05181); test: as §1; outline: as §2
CYP2E1 [3] = target: T1, CYP2E1; test: Inactivation of human CYP2E1 expressed in Escherichia coli MV1304 assessed as remaining enzyme activity at 25 uM after dialysis in presence of fresh reductase by 7-EFC O-de-ethylation activity detection based spectrofluorometry; settings: probe 7-EFC (O-de-ethylation), read-out: Activity
Outline: (§3)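 CYP2E1 and reductase (1 µM each) reconstituted with DLPC (100 µg/ml) plus catalase in 50 mM K phosphate pH 7.4. Incubated 10 min at 30°C with 25 µM PEITC ± 1.2 mM NADPH; control had neither. Then dialysed overnight at 4°C against phosphate buffer with 20% glycerol and 0.1 mM EDTA. Read-outs: P450 by reduced CO difference spectrum (ε450 91 mM⁻¹cm⁻¹), heme by HPLC, and 7-EFC O-de-ethylation after re-adding lipid (50 µg/ml) ± fresh reductase (1 µM). Two experiments in duplicate.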

Cytochrome P450 2E1 [4] = target: T2, Cytochrome P450 2E1; test: Inactivation of human CYP2E1 expressed in Escherichia coli MV1304 assessed as remaining P450 level at 25 uM after dialysis by CO difference spectral method; outline: as §3
Cytochrome P450 2E1 [5] = target: T2, Cytochrome P450 2E1; test: Inhibition of human CYP2E1 expressed in Escherichia coli MV1304 assessed as partition ratio for enzyme inactivation
Outline: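 Reconstituted CYP2E1 (1 µM) with reductase (1 µM), 100 µg/ml DLPC and catalase, in 50 mM KPi pH 7.4. Incubated with increasing PEITC plus 1.2 mM NADPH for 10 min at 30°C until inactivation was complete. Residual 7-EFC O-de-ethylation was read by fluorescence (ex 410/em 510 nm). Percent activity remaining was plotted against PEITC:P450 molar ratio. The turnover number (r+1) was taken from the intercept of the regression lines. Mean of three experiments.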

Cytochrome P450 2E1 [6] = target: T2, Cytochrome P450 2E1; test: Inactivation of human CYP2E1 expressed in Escherichia coli MV1304 assessed as remaining heme level at 25 uM after dialysis by HPLC method; outline: as §3
Cytochrome P450 2E1 [7] = target: T2, Cytochrome P450 2E1; test: Drug metabolism assessed as human CYP2E1-mediated phenethylamine formation at 50 uM in presence of reductase and absence of NADPH after 30 mins by LC-MS/MS method; settings: recombinant enzyme, 0.5 h
Outline: (§4)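 CYP2E1 (1 µM) and reductase (1 µM) reconstituted with lipid (100 µg/ml) and preincubated with 2 mM GSH. PEITC (final 50 µM) and NADPH (final 1.2 mM) then added, 30 min at 30°C; controls ran without NADPH. Products were taken up by C18 solid-phase extraction and analysed by positive-ion ESI LC-MS/MS, one full scan plus two data-dependent scans.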

Cytochrome P450 2E1 [8] = target: T2, Cytochrome P450 2E1; test: Inactivation of human CYP2E1 expressed in Escherichia coli MV1304 assessed as remaining P450 level at 25 uM in presence of 1.2 mM NADPH after dialysis by CO difference spectral method; outline: as §3
Cytochrome P450 2E1 [9] = target: T2, Cytochrome P450 2E1; test: Inhibition of human CYP2E1 expressed in Escherichia coli MV1304 assessed as reduction in 7-EFC O-de-ethylation activity by spectrofluorometry
Outline: (§5)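 Primary mix: 1 µM CYP2E1, 1 µM reductase, 100 µg/ml DLPC and catalase in 50 mM K phosphate pH 7.4, with PEITC 0–50 µM (methanol 1% final). Started with 1.2 mM NADPH at 30°C and sampled at 0–5 min. Aliquots assayed for 10 min with 0.1 mM 7-EFC and 0.2 mM NADPH; fluorescence read at ex 410/em 510 nm. Inactivation kinetics from a double-reciprocal plot. Six experiments in duplicate.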

Cytochrome P450 2E1 [10] = target: T2, Cytochrome P450 2E1; test: Drug metabolism assessed as human CYP2E1-mediated phenethylamine formation at 50 uM in presence of reductase and NADPH after 30 mins by LC-MS/MS method; settings: recombinant enzyme, 0.5 h; outline: as §4
Cytochrome P450 2E1 [11] = target: T2, Cytochrome P450 2E1; test: Covalent binding to human CYP2E1 expressed in Escherichia coli MV1304 assessed as protein-adduct formation at 25 uM after 10 mins by ESI LC-MS/MS method
Outline: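 CYP2E1 (1 µM) reconstituted with lipid only (100 µg/ml), no reductase, incubated 10 min at 30°C; control received methanol. Samples (50 µl) analysed by ESI LC-MS/MS on a C18 reverse-phase column equilibrated with 35% acetonitrile/0.1% TFA. Protein envelopes deconvoluted to give the intact protein mass. Mean of two injections.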

CYP2E1 [12] = target: T1, CYP2E1; test: Inactivation of human CYP2E1 expressed in Escherichia coli MV1304 assessed as remaining enzyme activity at 25 uM in presence of 1.2 mM NADPH after dialysis in presence of fresh reductase by 7-EFC O-de-ethylation activity detection based spectrofluorometry; settings: probe 7-EFC (O-de-ethylation), read-out: Activity; outline: as §3
Cytochrome P450 2E1 [13] = target: T2, Cytochrome P450 2E1; test: Inactivation of human CYP2E1 expressed in Escherichia coli MV1304 assessed as remaining heme level at 25 uM in presence of 1.2 mM NADPH after dialysis by HPLC method; outline: as §3
Cytochrome P450 2E1 [14] = target: T2, Cytochrome P450 2E1; test: Inhibition of human CYP2E1 expressed in Escherichia coli MV1304 assessed as reduction in 7-EFC O-de-ethylation activity at 50 uM added 1 min before NADPH addition in presence of 1 mM GSH by spectrofluorometry; settings: TDE = time-dependent effect
Outline: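 Reconstituted CYP2E1/reductase (1 µM each, DLPC, catalase, pH 7.4 phosphate). Arms: 1.2 mM NADPH alone, with 50 µM PEITC, or with 50 µM PEITC plus 1 mM GSH. PEITC added 1 min before NADPH; incubation at 30°C. Residual 7-EFC O-de-ethylation measured at 0, 2, 4, 6 and 12 min by 7-HFC fluorescence.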

CYP2E1 [15] = target: T1, CYP2E1; test: Inactivation of human CYP2E1 expressed in Escherichia coli MV1304 assessed as remaining enzyme activity at 25 uM in presence of 1.2 mM NADPH after dialysis by 7-EFC O-de-ethylation activity detection based spectrofluorometry; settings: probe 7-EFC (O-de-ethylation), read-out: Activity; outline: as §3
Cytochrome P450 2E1 [16] = target: T2, Cytochrome P450 2E1; test: Inhibition of human CYP2E1 expressed in Escherichia coli MV1304 assessed as reduction in 7-EFC O-de-ethylation activity in absence of cytochrome b5 by spectrofluorometry; outline: as §5
CYP2E1 [17] = target: T1, CYP2E1; test: Inactivation of human CYP2E1 expressed in Escherichia coli MV1304 assessed as remaining enzyme activity at 25 uM after dialysis by 7-EFC O-de-ethylation activity detection based spectrofluorometry; settings: probe 7-EFC (O-de-ethylation), read-out: Activity; outline: as §3
Cytochrome P450 2E1 [18] = target: T2, Cytochrome P450 2E1; test: Drug level assessed as human CYP2E1-mediated compound formation using 50 uM phenethylisothiocyanate in presence of reductase and NADPH after 30 mins by LC-MS/MS method; settings: recombinant enzyme, 0.5 h
Outline: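 Recombinant human CYP2E1 (1 µM) with reductase (1 µM) reconstituted in DLPC (100 µg/ml), preincubated with 2 mM GSH. PEITC added to a final 50 µM with NADPH at a final 1.2 mM, then incubated 30 min at 30°C. Controls lacked NADPH. Metabolites and GSH conjugates recovered by C18 solid-phase extraction and analysed by positive-ion ESI LC-MS/MS.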

Liver microsome = test: Drug level in human liver microsomes treated with 50 uM phenethylisothiocyanate after 30 mins by ESI LC-MS/MS method; settings: 0.5 h
Outline: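 Human liver microsomes (0.5 mg protein/ml) in 50 mM potassium phosphate pH 7.4, preincubated 5 min with 2 mM GSH. PEITC added to a final 50 µM with NADPH at a final 1.2 mM, then incubated 30 min at 37°C. Controls lacked NADPH. GSH conjugate recovered by C18 solid-phase extraction and analysed by positive-ion LC-MS/MS.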

Cytochrome P450 2E1 [19] = target: T2, Cytochrome P450 2E1; test: Retention time assessed as human CYP2E1-mediated compound formation using 50 uM phenethylisothiocyanate in presence of reductase and NADPH after 30 mins by LC-MS/MS method; settings: recombinant enzyme, 0.5 h; outline: as §4
Cytochrome P450 2E1 [20] = target: T2, Cytochrome P450 2E1; test: Inhibition of human CYP2E1 expressed in Escherichia coli MV1304 assessed as reduction in 7-EFC O-de-ethylation activity at 10 uM after 10 mins in presence of reductase by spectrofluorometry
Outline: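 Reconstituted CYP2E1/reductase (1 µM each, 100 µg/ml DLPC, catalase, 50 mM K phosphate pH 7.4) incubated 10 min at 30°C with PIC at 0- to 100-fold molar excess; PIC in acetonitrile, 1% final. Aliquots diluted into secondary mix (0.1 mM 7-EFC, 0.2 mM NADPH, BSA) for 10 min; 7-HFC read at ex 410/em 510 nm. Three experiments in duplicate.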

T2 sequence (P05181 whole entry): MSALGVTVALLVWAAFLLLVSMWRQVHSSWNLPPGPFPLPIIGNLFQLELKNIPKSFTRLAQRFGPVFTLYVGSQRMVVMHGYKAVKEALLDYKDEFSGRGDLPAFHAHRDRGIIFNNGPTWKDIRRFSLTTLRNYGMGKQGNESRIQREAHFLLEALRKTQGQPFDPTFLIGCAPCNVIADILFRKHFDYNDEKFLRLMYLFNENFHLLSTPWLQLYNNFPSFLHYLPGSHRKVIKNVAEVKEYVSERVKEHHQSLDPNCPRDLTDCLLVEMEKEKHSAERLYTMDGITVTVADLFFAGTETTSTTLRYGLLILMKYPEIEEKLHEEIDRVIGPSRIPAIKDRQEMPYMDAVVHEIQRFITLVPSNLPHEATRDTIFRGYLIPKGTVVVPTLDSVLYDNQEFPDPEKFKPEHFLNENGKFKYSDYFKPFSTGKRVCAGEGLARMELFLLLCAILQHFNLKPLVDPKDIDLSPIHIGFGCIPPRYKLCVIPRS
T1 sequence (P05181 whole entry): as above

`S=C=NCCc1ccccc1` [PHENETHYLISOTHIOCYANATE] gave a kinact (CYP2E1 [1]) of 0.00383 s⁻¹, a Ki (Cytochrome P450 2E1 [2]) of 11 µM and an activity at 25 µM (CYP2E1 [3]) of 85%. The Activity (Cytochrome P450 2E1 [4]) was 93%, the Ratio (Cytochrome P450 2E1 [5]) was 12 and the Activity (Cytochrome P450 2E1 [6]) was 100%. For the same molecule, the Drug metabolism (Cytochrome P450 2E1 [7]) was “metabolite_not_detected”, the Activity (Cytochrome P450 2E1 [8]) was 42% and the “inhibition (INH)” value (Cytochrome P450 2E1 [9]) was “Dose-dependent effect and tde”. For the same molecule, the Drug metabolism (Cytochrome P450 2E1 [10]) was “metabolite_detected”, the Activity (Cytochrome P450 2E1 [11]) was “Not Active” and the activity at 25 µM (CYP2E1 [12]) was 26%. For the same molecule, the Activity (Cytochrome P450 2E1 [13]) was 64%, the “inhibition (INH)” value (Cytochrome P450 2E1 [14]) was “tde” and the activity at 25 µM (CYP2E1 [15]) was 27%. The “inhibition (INH)” value (Cytochrome P450 2E1 [16]) was “Active” and the activity at 25 µM (CYP2E1 [17]) was 82%.
With `N[C@@H](CCC(=O)N[C@@H](CSC(=O)NCCc1ccccc1)C(=O)NCC(=O)O)C(=O)O` the Drug metabolism (Cytochrome P450 2E1 [18]) was “metabolite_detected” and the Drug metabolism (Liver microsome) was “metabolite_detected”.
In the case of `N[C@@H](CCC(=O)N[C@@H](CSC(=S)NCCc1ccccc1)C(=O)NCC(=O)O)C(=O)O`, the Retention_time (Cytochrome P450 2E1 [19]) is reported as 16.7 min and the Drug metabolism (Cytochrome P450 2E1 [18]) is reported as “metabolite_detected”.
Molecule `NCCc1ccccc1` [PHENETHYLAMINE] has a Retention_time (Cytochrome P450 2E1 [19]) of 12.7 min.
With `O=C=NCCc1ccccc1` [PHENETHYL ISOCYANATE] the “inhibition (INH)” value (Cytochrome P450 2E1 [20]) was “Not Active”.
